Measured values as given in ChEMBL document CHEMBL1122650, “Synthesis and central nervous system properties of 2-[(alkoxycarbonyl)amino]-4(5)-phenyl-2-imidazolines” (J Med Chem, 1984).
The source made the active and inactive calls. No cut-off for these calls is given here.

Assays:
[1] = Lethal dose in mouse, in groups of ten; format: toxicity, organism-based; conditions: in vivo
Mus musculus [2] = species on record: Mus musculus; experiment: Mouse behavior activity was determined; Stimulant Weak; format: functional, organism-based
Method in brief: (§1)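 Male Simonsen (ICR) fBR mice, 18-24 g, groups of three, given 3, 10, 30, 100, 300 or 1000 mg/kg ip as aqueous solution and observed for behavioral profile; deaths followed up to 7 days.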

Mus musculus [3] = species on record: Mus musculus; experiment: Compound was evaluated for maximal electroshock antagonism (MES) against mice; format: functional
Method in brief: (§2)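 Male HLa (ICR) BR mice, groups of eight to ten, dosed ip (aqueous solution) 15 min before transcorneal electroshock (50 mA, 0.2 s). End point: abolition of tonic hind-limb extension; quantal ED50 by Litchfield-Wilcoxon.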

[4] = HPLC capacity factor (k'); format: ADME
Mus musculus [5] = species on record: Mus musculus; experiment: Evaluated for antagonism of reserpine induced hypothermia; format: functional
Method in brief: (§3)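 Male HLa (ICR) BR mice, 18-24 g, in groups of eight; reserpine 5 mg/kg ip given 2 h before oral test compound as aqueous solution. Rectal temperature taken hourly; 1-4-h hypothermia assessed by analysis of variance.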

Mus musculus [6] = species on record: Mus musculus; experiment: Compound was evaluated for maximal electroshock antagonism (MES) against mice;I= Inactive; format: functional, organism-based; method in brief: as §2
Mus musculus [7] = species on record: Mus musculus; experiment: Mouse behavior activity was determined; Dwk= Depressant(Weak); format: functional, organism-based; method in brief: as §1
Mus musculus [8] = species on record: Mus musculus; experiment: Compound was evaluated for maximal electroshock antagonism (MES) against mice; I=inactive; format: functional, organism-based; method in brief: as §2
Mus musculus [9] = experiment: Compound was evaluated in vivo for reserpine hypothermia after oral administration in mouse. Minimum active dose was reported, with the percent reversal at 10 mg/kg in parenthesis; I=inactive; format: functional, organism-based; design: dose 10 mg/kg; method in brief: as §3
Mus musculus [10] = species on record: Mus musculus; experiment: Compound was evaluated for maximal electroshock antagonism (MES) against mice; Inactive.; format: functional, organism-based; method in brief: as §2
Mus musculus [11] = experiment: Compound was evaluated in vivo for reserpine hypothermia after oral administration in mouse. Minimum active dose was reported; 10-30% reduction.; format: functional, organism-based; method in brief: as §3
Mus musculus [12] = species on record: Mus musculus; experiment: Mouse behavior activity was determined; Dwk= Depressant Weak.; format: functional, organism-based; method in brief: as §1
Mus musculus [13] = species on record: Mus musculus; experiment: Compound was evaluated for antagonism of reserpine induced hypothermia;I= Inactive.; format: functional, organism-based
Method in brief: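 Male HLa (ICR) BR mice (18-24 g), groups of eight, dosed ip with 5 mg/kg reserpine 2 h before oral test compound given as aqueous solution. Rectal temperature measured hourly; 1-4-h thermia assessed by analysis of variance.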

Mus musculus [14] = species on record: Mus musculus; experiment: Evaluated for antagonism of reserpine induced hypothermia;I= Inactive; format: functional, organism-based; method in brief: as §3
Mus musculus [15] = experiment: Evaluated in vivo for reserpine hypothermia after oral administration in mouse. Minimum active dose was reported; 10-30% reduction; format: functional, organism-based; method in brief: as §3
Mus musculus [16] = species on record: Mus musculus; experiment: Compound was evaluated for maximal electroshock antagonism (MES) against mice; Inactive; format: functional, organism-based; method in brief: as §2
Mus musculus [17] = species on record: Mus musculus; experiment: Mouse behavior activity was determined; Dwk=Depressant Weak; format: functional, organism-based; method in brief: as §1
Mus musculus [18] = species on record: Mus musculus; experiment: Mouse behavior activity was determined; Dwk=Depressant (Weak); format: functional, organism-based; method in brief: as §1
Mus musculus [19] = species on record: Mus musculus; experiment: Compound was evaluated for antagonism of reserpine induced hypothermia; I=inactive; format: functional, organism-based; method in brief: as §3
Mus musculus [20] = experiment: Compound was evaluated in vivo for reserpine hypothermia after oral administration in mouse. Minimum active dose was reported, with the percent reversal at 10 mg/kg; I=inactive; format: functional, organism-based; design: dose 10 mg/kg; method in brief: as §3
Mus musculus [21] = experiment: Mouse behavior activity was determined; I=inactive at a dose of 50 mg/Kg; format: functional, organism-based
[22] = Compound was evaluated for lethal dose in mouse in groups of ten (values in parentheses indicates 95% confidence limits); format: toxicity, organism-based; conditions: in vivo
Mus musculus [23] = experiment: Compound was evaluated for maximal electroshock antagonism (MES) against mice; Inactive at 30 mg/kg; format: functional, organism-based; design: dose 30 mg/kg; method in brief: as §2
Mus musculus [24] = experiment: Evaluated in vivo for reserpine hypothermia after oral administration in mouse. Minimum active dose was reported; Inactive; format: functional, organism-based; method in brief: as §3
Mus musculus [25] = species on record: Mus musculus; experiment: Compound was evaluated for antagonism of reserpine induced hypothermia.; format: functional; method in brief: as §3
Mus musculus [26] = species on record: Mus musculus; experiment: Compound was evaluated for maximal electroshock antagonism (MES) against mice (values in parentheses indicates 95% confidence limits); format: functional
Method in brief: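 Male HLa (ICR) BR mice, groups of eight to ten, given compound ip as aqueous solution 15 min before transcorneal electroshock (50 mA, 0.2 s). End point was abolition of tonic hind-limb extension; quantal ED50 derived by Litchfield-Wilcoxon.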

Mus musculus [27] = species on record: Mus musculus; experiment: Compound was evaluated for antagonism of reserpine induced hypothermia; I = inactive; format: functional, organism-based; method in brief: as §3
Mus musculus [28] = species on record: Mus musculus; experiment: Mouse behavior activity was determined; ST= Stimulant, D = Depressant; format: functional, organism-based; method in brief: as §1
Mus musculus [29] = species on record: Mus musculus; experiment: Righting ability was determined in mice […] rapid rolling (aroused); format: functional
Method in brief: (§4)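 Male Simonsen (ICR) fBR mice, 18-24 g, groups of ten, dosed with aqueous compound. Righting ability checked before (unaroused) and after (aroused) rapid rolling in the hand; ED50 by Litchfield-Wilcoxon method.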

Mus musculus [30] = species on record: Mus musculus; experiment: Mouse behavior activity was determined; Depressant.; format: functional, organism-based; method in brief: as §1
Mus musculus [31] = species on record: Mus musculus; experiment: Righting ability was determined in mice before rapid rolling (unaroused); format: functional; method in brief: as §4
Mus musculus [32] = species on record: Mus musculus; experiment: Mouse behavior activity was determined; Depressant-Stimulant; format: functional, organism-based; method in brief: as §1
Mus musculus [33] = species on record: Mus musculus; experiment: Mouse behavior activity was determined; Stimulant-Depressant Weak; format: functional, organism-based; method in brief: as §1
Mus musculus [34] = species on record: Mus musculus; experiment: Mouse behavior activity was determined; Depressant-Stimulant.; format: functional, organism-based; method in brief: as §1
Mus musculus [35] = species on record: Mus musculus; experiment: Righting ability was determined in mice after rapid rolling (aroused); format: functional; method in brief: as §4
Mus musculus [36] = species on record: Mus musculus; experiment: Mouse behavior activity was determined;D= Depressant.; format: functional, organism-based
Mus musculus [37] = experiment: Compound was evaluated in vivo for reserpine hypothermia after oral administration in mouse.; format: functional; method in brief: as §3
Mus musculus [38] = species on record: Mus musculus; experiment: Compound was evaluated for antagonism of reserpine induced hypothermia;. 5-2.5 excessive variability.; format: functional, organism-based; method in brief: as §3

COC(=O)NC1=NC(c2ccccc2)C(C)N1 (centres undefined)
LD50 [1]: 200 mg/kg | Mouse behavior activity (Mus musculus [2]): Stimulant Weak | ED50 (Mus musculus [3]): 90 mg/kg | Log k' [4]: 0.15

CCOC(=O)NC1=NC(c2cccc(Br)c2)CN1 (centres undefined)
Log k' [4]: 0.77 | HYPO (Mus musculus [5]): <0.5 mg/kg | ED50 (Mus musculus [6]): inactive

COC(=O)NC1=NC(c2ccc(C=O)cc2)CN1C (centres undefined)
LD50 [1]: > 300 mg/kg | Mouse behavior activity (Mus musculus [7]): Depressant - weak | ED50 (Mus musculus [8]): inactive | Log k' [4]: -0.53 | HYPO (Mus musculus [5]): >0.5 mg/kg | ED50 (Mus musculus [9]): inactive

CC(C)COC(=O)NC1=NC(c2ccccc2)CN1 (centres undefined)
LD50 [1]: 700 mg/kg | ED50 (Mus musculus [10]): inactive | Log k' [4]: 0.94 | ED50 (Mus musculus [11]): 10-30% reduction | Mouse behavior activity (Mus musculus [12]): Depressant | HYPO (Mus musculus [13]): inactive

CCOC(=O)NC1=NC(c2ccc(C(C)C)cc2)CN1 (centres undefined)
LD50 [1]: 200 mg/kg | HYPO (Mus musculus [14]): inactive | ED50 (Mus musculus [15]): 10-30% reduction | Log k' [4]: 1.3 | ED50 (Mus musculus [16]): inactive | Mouse behavior activity (Mus musculus [17]): Depressant - weak

COC(=O)NC1=NC(c2ccc(OC(C)=O)cc2)CN1C (centres undefined)
LD50 [1]: 700 mg/kg | Mouse behavior activity (Mus musculus [18]): Depressant - weak | ED50 (Mus musculus [8]): inactive | Log k' [4]: 0.2 | HYPO (Mus musculus [19]): inactive | ED50 (Mus musculus [20]): inactive

COC(=O)NC1=NC(c2ccc(O)c(O)c2)CN1 (centres undefined)
Log k' [4]: -1.51 | Mouse behavior activity (Mus musculus [21]): inactive | HYPO (Mus musculus [5]): >20 mg/kg | LD50 [22]: > 1000 mg/kg

CCOC(=O)NC1=NC(c2cccc(F)c2)CN1C (centres undefined)
ED50 (Mus musculus [23]): inactive | ED50 (Mus musculus [24]): inactive | HYPO (Mus musculus [25]): <0.5 mg/kg | Log k' [4]: 0.51

O=C1NC(=O)C(c2ccccc2)(c2ccccc2)N1 [PHENYTOIN]
ED50 (Mus musculus [26]): 6 mg/kg | HYPO (Mus musculus [27]): inactive | Mouse behavior activity (Mus musculus [28]): Stimulant | LD50 [22]: 700 mg/kg

COC(=O)NC1=NC(c2ccccc2Cl)CN1C (centres undefined)
LD50 [1]: 238 mg/kg | Loss of righting reflex (Mus musculus [29]): 92 mg/kg | Mouse behavior activity (Mus musculus [30]): Depressant | ED50 (Mus musculus [3]): 28 mg/kg | Log k' [4]: 0.51 | Loss of righting reflex (Mus musculus [31]): 49 mg/kg

CC(C)OC(=O)NC1=NC(c2ccccc2Cl)CN1C (centres undefined)
LD50 [1]: 700 mg/kg | Loss of righting reflex (Mus musculus [29]): 67 mg/kg | ED50 (Mus musculus [3]): 35 mg/kg | Log k' [4]: 1.08 | Loss of righting reflex (Mus musculus [31]): 46 mg/kg | Mouse behavior activity (Mus musculus [32]): Depressant-Stimulant

CCOC(=O)NC1=NC(c2ccc(O)cc2)CN1C(C)C (centres undefined)
LD50 [1]: 200 mg/kg | HYPO (Mus musculus [14]): inactive | Mouse behavior activity (Mus musculus [33]): Stimulant-Depressant Weak | Log k' [4]: 0.7 | ED50 (Mus musculus [16]): inactive

CC(C)OC(=O)NC1=NC(c2ccccc2F)CN1C (centres undefined)
LD50 [1]: 700 mg/kg | Loss of righting reflex (Mus musculus [29]): 55 mg/kg | ED50 (Mus musculus [3]): 23 mg/kg | Log k' [4]: 0.77 | Loss of righting reflex (Mus musculus [31]): 11 mg/kg | Mouse behavior activity (Mus musculus [34]): Depressant-Stimulant

COC(=O)NC1=NC(c2cccc(C)c2)CN1 (centres undefined)
LD50 [1]: 500 mg/kg | Loss of righting reflex (Mus musculus [35]): 157 mg/kg | Mouse behavior activity (Mus musculus [36]): Depressant | ED50 (Mus musculus [37]): 51 mg/kg | ED50 (Mus musculus [3]): 100 mg/kg | Log k' [4]: 0.26 | HYPO (Mus musculus [38]): excessive variability | Loss of righting reflex (Mus musculus [31]): 100 mg/kg
